A selection: hits, their analogues and other compounds. The true share with any hit is near 2.1%.
GSTO1 inh – blocks human GSTO1 in RBBP9 counter-screen. P78417. recombinant GSTO1, activity-based probe fluorescence polarization. inhibition, % at 5.96 µM. actives 1.1% (n = 300,000). AID 1974;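 active means inhibition above the campaign mean inhibition plus 3 SD, cut at about 35% in these data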;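 further: 0% = GSTO1-1 with DMSO and 100% = wells lacking GSTO1-1 enzyme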
Target sequence (P78417 whole entry, looked up): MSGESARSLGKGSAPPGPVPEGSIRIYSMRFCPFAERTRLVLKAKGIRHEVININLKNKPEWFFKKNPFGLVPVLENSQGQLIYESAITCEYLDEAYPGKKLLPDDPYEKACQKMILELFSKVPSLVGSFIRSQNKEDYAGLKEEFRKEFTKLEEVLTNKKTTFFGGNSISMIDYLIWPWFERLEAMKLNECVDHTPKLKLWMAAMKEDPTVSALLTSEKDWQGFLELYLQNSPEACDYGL
PP1 inh – blocks human PP1-alpha phosphatase, a PP5 counter-screen. P62136. purified PP1alpha, OMFP fluorescence. inhibition, % at 6.7 µM. actives 0.9% (n = 320,000). AID 2235;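 active means inhibition above the mean inhibition of all tested compounds plus 3 SD, computed separately for each screening campaign, cut at about 15% in these data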
Target sequence (P62136 whole entry, looked up): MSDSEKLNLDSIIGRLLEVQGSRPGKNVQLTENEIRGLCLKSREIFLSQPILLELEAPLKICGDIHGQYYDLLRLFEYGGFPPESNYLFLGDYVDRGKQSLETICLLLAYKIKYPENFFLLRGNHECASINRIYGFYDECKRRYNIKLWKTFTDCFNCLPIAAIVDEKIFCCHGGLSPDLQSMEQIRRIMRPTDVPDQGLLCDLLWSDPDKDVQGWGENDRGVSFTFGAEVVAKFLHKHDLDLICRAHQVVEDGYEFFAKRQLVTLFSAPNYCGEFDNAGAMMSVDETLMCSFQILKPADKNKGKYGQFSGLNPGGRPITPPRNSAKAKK
Apaf-1 inh – inhibitors of human Apaf-1 apoptosome; reconstituted apoptosome caspase-3 activity, DEVD-Rh110 fluorescence; inhibition, % at 20 µM; actives 0.71% (n = 330,000); AID 489030; active means inhibition of at least 40% at 20 µM;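 further: plate controls were DMSO wells for no effect and DEVD-CHO caspase inhibitor wells for full effect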
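Material: reconstituted apoptosome with Apaf-1, cytochrome c, caspase-9, procaspase-3, dATP. Technique: Rh110 fluorescence intensity. Buffer or medium: pH 7.5 Hepes buffer with CHAPS, BSA, DTT. Times: 30 min plus 50 min, RT.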
PP5 inh – PP5 (human) phosphatase inhibition; AID 1987; inhibition, % at 6.7 µM; purified PP5c, OMFP substrate fluorescence; actives 0.18% (n = 320,000);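 active means inhibition above the campaign's mean inhibition across all tested compounds plus 3 SD, cut at about 9.5% in these data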;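 further: 0% = DMSO only and 100% = 100 µM cantharidin control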
TDP2 absorb – TDP2 (human) inhibition, absorbance primary screen. O95551. recombinant TDP2, T5PNP hydrolysis, p-nitrophenol absorbance 415 nm. inhibition, % at 12.8 µM. actives 0.34% (n = 370,000). AID 720702;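 active means inhibition above the mean of all tested compounds plus 3 SD, set per campaign, cut at about 25% in these data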;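 further: 0% = DMSO with enzyme and 100% = buffer with substrate but no TDP2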
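Test system: human TDP2 enzyme; Input: 120 nM TDP2 per well; Buffer or medium: Mg2+-containing Tris-HCl buffer, pH 7.5; Reagent: 5 mM T5PNP; Dosing: 12.8 µM single point, 1% DMSO; Incubation: reaction 2 h, 37 °C; Detection: p-Nitrophenol epi absorbance; Read-out: % inhibition relative to enzyme-containing and enzyme-free wells; Replicates: single well per compound.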
PP1 confirm – human PP1 phosphatase inhibition, confirmation; shares compounds with PP1 inh; purified PP1alpha, OMFP substrate fluorescence; inhibition, % at 6.7 µM; actives 52% (n = 1,900); AID 2358;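 active means mean PP1 inhibition above a set limit taken from the earlier primary screen, cut at about 15% in these data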
PP5 inh counter – inhibits human PP5 phosphatase in PP1 counter-screen. shares compounds with PP1 inh. purified PP5c, OMFP fluorescence. inhibition, % at 6.7 µM. actives 4% (n = 1,900);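 active means mean PP5 inhibition over triplicate wells above about 9.5% taken from the earlier PP1 screen, limit read from the data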
Numbers without * were called inactive; x = no result given.

SMILES	GSTO1 inh	PP1 inh	Apaf-1 inh	PP5 inh	TDP2 absorb	PP1 confirm	PP5 inh counter
COc1ccccc1NC(=O)COC(=O)C1CC1	2	-2	-18	-1	2	x	x
CN1C(=O)c2cc(NC(=O)Nc3ccccc3)ccc2OC[C@H]2O[C@@H](CC(=O)NCC(F)(F)F)CC[C@@H]21	x	x	x	x	9	x	x
NCCCCCc1cn([C@@H](CCC(=O)O)C(=O)NCCCCCCCCCCC(=O)N2CCNCC2)nn1	-5	-2	-12	-2	4	x	x
O=Cc1coc([B-](F)(F)F)c1	x	x	x	x	-9	x	x
CCOC(=O)c1cc(-c2ccccc2)sc1NC(=O)C(C)N1C(=O)NC(C)(c2ccc(Cl)cc2)C1=O (centres undefined)	-16	22*	16	4	6	11	1
COC(=O)[C@]12C[C@H](CC(=O)N3CCC(c4ccccc4)CC3)C(=O)N(Cc3ccc4c(c3)OCO4)C1=C[C@H](COCc1ccccc1)O[C@@H]2C	x	x	x	x	-10	x	x
CCCCn1c2ccccc2c2nnc(SCC(=O)NC3=NN=C(c4ccccc4)CS3)nc21	-9	26*	-69	2	-8	27*	3
CCSc1nc2c(cnn2-c2ccc(C)cc2)c(=O)[nH]1	-5	22*	17	-10	3	6	-4
CN(C)c1ccc(NC(=O)C(=O)C2C(=O)Nc3ccccc32)cc1 (centres undefined)	8	21*	-9	1	0	1	-1
Cc1ccc(Nc2cc(C)nc(NCc3ccccc3)n2)cc1	2	18*	0	5	-5	4	4
CCc1ccccc1NC(=O)C1CCCN(S(=O)(=O)c2c(C)noc2C)C1 (centres undefined)	6	-3	-2	0	15	x	x
O=C(Nc1nnc(-c2ccccc2)o1)c1nc2ccccc2s1	-14	25*	3	-1	-12	28*	-8
O=C(NC(=S)NNC(=O)[C@H]1C[C@@H]1c1ccccc1)c1ccc(F)cc1	4	-6	-17	-1	9	x	x
O=[N+]([O-])c1ccccc1S(=O)(=O)NCc1ccco1	0	-3	5	0	-4	x	x
CCOC(=O)c1sc(-n2[nH]c(C)cc2=O)nc1C	23	19*	32	0	4	1	9
NC(=O)CC(NC(=O)Cc1ccc(Br)cc1)c1ccc(NCCOc2ccccc2)c([N+](=O)[O-])c1 (centres undefined)	-3	20*	-3	1	1	26*	-4
O=C(Nc1nc(-c2ccccn2)cs1)C1COc2ccccc2O1 (centres undefined)	14	29*	7	6	-2	41*	-1
Cc1ccc(NC(=O)Cn2c(O)c(N=NC(N)=S)c3ccccc32)cc1	5	21*	-2	1	9	10	-6
COc1ccc(OC)c(NC(=O)CSc2nnc(CCCO)n2-c2ccccc2)c1	-5	21*	-7	0	-5	-4	-2
CN(C)C(=N)c1n[nH]nc1SCc1ccc(Cl)c(Cl)c1	1	25*	-10	-1	13	-3	-6
CCOc1ccc(S(=O)(=O)N(CC(=O)N/N=C/c2ccc(-c3ccc([N+](=O)[O-])cc3)o2)c2ccccc2)cc1	15	33*	37	2	-15	35*	0
C#CCOCCOCCOCCNc1nc(N2CCN(C(=O)[C@H](Cc3ccc(O)cc3)n3cc([C@@H](N)CC(C)C)nn3)CC2)nc(N2CCN(C(=O)[C@H](Cc3cc4ccccc4[nH]3)n3cc([C@@H](N)CC(C)C)nn3)CC2)n1	-1	11	27	1	-2	x	x
O=C(/C=C/c1ccc(F)cc1)NC(=S)NNC(=O)[C@H]1C[C@@H]1c1ccccc1	8	18*	10	3	-10	7	-3
CCC(C)(C)NC(=O)C(c1cccn1C)N(Cc1ccc(OC)cc1)C(=O)Cn1nnc2ccccc21 (centres undefined)	7	30*	0	0	-1	25*	2
Cc1cc(C)c2nc(NNC(=O)c3ccc(S(=O)(=O)N4CCCC(C)C4)cc3)sc2c1 (centres undefined)	-15	21*	10	4	1	24*	3
SMILES	GSTO1 inh	PP1 inh	Apaf-1 inh	PP5 inh	TDP2 absorb	PP1 confirm	PP5 inh counter
COc1ccc(-c2nn(C)c(=O)c3ccccc23)cc1NC(=O)Cn1nc(-c2ccccc2)c2ccccc2c1=O	-42	24*	20	3	2	18*	-2
Cc1ccc(S(=O)(=O)CCC(=O)Nc2nc(-c3ccccn3)cs2)cc1	x	27*	-4	2	-3	40*	2
COC(=O)[C@]12C[C@H](CC(=O)N3CCN(C(=O)c4ccco4)CC3)C(=O)N(Cc3ccc(Cl)cc3Cl)C1=C[C@H](COCc1ccccc1)O[C@@H]2C	x	x	x	x	-11	x	x
CC(=O)CC(=O)O[C@@H]1C=C[C@H](NC(=O)OC(C)(C)C)C1	x	x	x	x	5	x	x
Nc1ccc(S(=O)(=O)Nc2nccc(/C=C/c3ccc(Cl)cc3Cl)n2)cc1	-42	19*	-8	-3	8	21*	-5
O=C(O)c1ccc2ncsc2c1	6	19*	-23	4	-5	37*	1
O=C(NCc1ccncc1)C(=O)N/N=C/c1ccccc1OCc1ccccc1	-1	0	5	4	-4	x	x
COc1cccc(/C=N/Nc2ncnc3c2ncn3Cc2ccccc2)c1O	-10	20*	7	3	-12	27*	-1
CCc1nnc2n1N=C(c1ccc(OC)cc1)CS2	-7	2	4	1	11	x	x
O=C(CSc1nc2ccsc2c(=O)n1CC1CCC(C(=O)O)CC1)c1ccc(Cl)cc1 (centres undefined)	3	20*	4	-3	-7	11	-3
Cc1ccccc1-c1nnc(NC(=O)c2ccc(N3C(=O)CCC3=O)cc2)s1	-18	-2	7	4	5	x	x
C#Cc1ccc([C@H]2C=C(C(=O)N3CCN(Cc4ccccc4)CC3)O[C@@H](OCc3ccc(CO)cc3)C2)cc1	-2	19*	18	2	-1	20*	3
COC(=O)C1=C(C)N(Cc2ccccc2C(F)(F)F)C(=NCc2ccc(OC)cc2)NC1c1ccc(Cl)cc1 (centres undefined)	x	x	x	x	-2	x	x
C#CCCCN([C@@H](CC(C)C)C(=O)OC)S(=O)(=O)c1ccccc1Br	x	x	x	x	-3	x	x
NC1=[N+](Cc2ccccc2)C(Cc2ccccc2)C2C(=C3CCCCC3n3c(=O)n(-c4ccccc4)c(=O)n32)N1 (centres undefined)	x	x	x	x	7	x	x
CN(Cc1ccccc1)C(=O)OCc1cn(Cc2ccc(F)cc2F)nn1	x	x	x	x	-7	x	x
Fc1c(-c2ccc3ncnc(NCc4cccs4)c3c2)ccc2c1OCO2	x	x	x	x	-4	x	x
COc1cc(/C=N/NC(=O)COc2c(C)cc([N+](=O)[O-])cc2C)ccc1OC(=O)c1ccccc1Br	-12	21*	19	2	-12	17*	0
CN1CCN(C(c2ccc(C(F)(F)F)cc2)c2cc(Cl)c3cccnc3c2O)CC1 (centres undefined)	-12	21*	34	5	6	2	-3
O=C(O)c1ccc(NC(=S)NC(=O)c2cccc(COc3ccccc3)c2)cc1	-6	14	12	1	0	x	x
